# In the library only some 1.5% were active in any assay of this set; here they are far more common.
# CXCR6 inh: CXCR6 receptor inhibitors, primary screen, cell-based, beta-arrestin, luminescence, CHO-K1 PathHunter, 1536-well | C-X-C chemokine receptor type 6 (Homo sapiens), O00574 | inhibition, % at 20 µM | 0.36% of 360,000 active | AID 602244, 2012; in the data active = inhibition above about 34%, passing the limit was not always enough;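 also: antagonist mode with CXCL16 agonist at 10 nM final; 0% = 10 nM CXCL16 with DMSO and 100% = unstimulated wells without agonist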
# APJ agonist: agonists of human apelin receptor APJ, primary screen, CHO-K1 cells, PathHunter beta-arrestin, luminescence; 0.11% of 330,000 active; activation, % at 20 µM; AID 2520, 2010; 0% DMSO wells, 100% apelin; P35414;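 active = activation more than six SD over the plate average, tested at 20 µM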;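 also: 0% = DMSO alone and 100% = apelin-13 at 10 nM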
#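 Assay system: engineered CHO-K1 APJ arrestin reporter cells; Amount: 1000 CHO-K1 reporter cells seeded per well; Dosing: one dose, 20 µM compound, 1% DMSO; Times: compound stimulation 90 min at 25 °C, detection 60 min; Measured by: luminescent beta-gal fragment complementation, chemiluminescent substrate; Read-out: APJ–arrestin association signal; Controls: DMSO vs Apelin-13 10 nM.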
# APJ antagonist: antagonists of human apelin receptor APJ, primary screen, CHO-K1 cells, beta-arrestin complementation, luminescence; AID 2521, 2010; 0.32% of 330,000 active; inhibition, % at 20 µM; P35414;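 active = inhibition above about 40% at 20 µM, limit read from the data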;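 also: cells challenged with 10 nM apelin-13 agonist together with compound; plate controls were apelin-13 plus DMSO wells for no effect and DMSO wells lacking apelin-13 for full effect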
# CCR6 antag: CCR6 receptor antagonists, primary screen, cell-based, CHO-K1, luminescence, beta-arrestin, uHTS | C-C chemokine receptor type 6 (Homo sapiens), P51684 | CHO-K1 CCR6 PathHunter beta-arrestin, CCL20-stimulated | inhibition, % at 20 µM | 0.49% of 340,000 active;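 active = compounds whose inhibition of the agonist-driven luminescence signal at 20 µM reaches about 50%, limit read from the data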;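 also: cells stimulated with CCL20 at 14 nM final; plate controls were DMSO with CCL20 for no effect and DMSO without agonist for full effect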
# Target sequence (P51684 whole entry, looked up): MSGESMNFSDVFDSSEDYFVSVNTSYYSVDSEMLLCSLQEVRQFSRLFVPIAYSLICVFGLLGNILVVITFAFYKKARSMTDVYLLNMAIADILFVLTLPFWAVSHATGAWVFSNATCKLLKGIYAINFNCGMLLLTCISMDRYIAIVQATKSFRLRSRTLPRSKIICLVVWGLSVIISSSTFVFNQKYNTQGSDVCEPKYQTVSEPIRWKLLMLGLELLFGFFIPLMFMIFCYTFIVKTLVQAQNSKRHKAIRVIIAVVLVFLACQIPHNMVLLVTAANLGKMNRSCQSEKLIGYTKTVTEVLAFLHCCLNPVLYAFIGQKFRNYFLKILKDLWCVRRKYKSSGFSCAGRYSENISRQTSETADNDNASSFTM
# EBI2 block: EBI2 receptor antagonists, beta-arrestin recruitment, primary screen, cell-based, luminescence, 7a,25-OHC stimulation, uHTS. G-protein coupled receptor 183 (Homo sapiens), P32249. 7a,25-OHC stimulated. inhibition, % at 5 µM. 0.81% of 360,000 active. AID 651636, 2012; in the data active = inhibition above about 38%;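 also: enzyme fragment complementation signal reports receptor beta-arrestin coupling in cells; 0% = agonist plus DMSO wells and 100% = wells without agonist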
# EBI2 conf: EBI2 antagonist hit retest, beta-arrestin, confirmation, cell-based, single concentration, luminescence, 7a,25-OHC stimulation | 7a,25-OHC antagonism | AID 651997, 2013 | shares compounds with EBI2 block | 29% of 2,400 active | inhibition, % at 5 µM;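 active = inhibition of at least 50%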
# EBI2 ag: EBI2 agonist activity of antagonist hits, confirmation, counter-screen for EBI2 antagonist project, cell-based, single concentration, agonist mode, luminescence; EBI2-expressing cells, 60 min; 0% vehicle, 100% 7α,25-dihydroxycholesterol control; activation, % at 5 µM; 2,400 tested, under 10 active; shares compounds with EBI2 block;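 active = activation of at least 50%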
# bGal counter: E. coli beta-galactosidase enzyme inhibition, confirmation, counter-screen for EBI2 antagonist project, biochemical, luminescence, single concentration | AID 652176, 2013 | inhibition, % at 5 µM | shares compounds with EBI2 block | 1% of 2,400 active | purified beta-galactosidase, luminescent Galacton Star, 15 min;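 active = replicate-average signal at least 3 plate SD below neutral wells, shown as high inhibition, flagging enzyme-inhibiting false positives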;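 also: 0% = DMSO wells with enzyme and 100% = wells lacking enzyme; higher means stronger loss of beta-gal luminescence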
# Numbers without * were called inactive; / = not tested or not shown.
SMILES,CXCR6 inh,APJ agonist,APJ antagonist,CCR6 antag,EBI2 block,EBI2 conf,EBI2 ag,bGal counter
CCn1c(-c2ccccc2Cl)nn(CC(=O)NCCc2ccccc2)c1=S,-3,-1,8,10,57*,31,-1,-6
Cc1ccc(S(=O)(=O)N2CCN(CCc3ccccc3)CC2)c(C)c1,5,-1,6,-9,11,/,/,/
CC(C)Cc1ccc(-c2cc3nc(NCCc4ccc(S(N)(=O)=O)cc4)ccn3n2)cc1,-8,/,/,/,66*,50,-1,-13
CCOc1ccc(N2CC(C(=O)Nc3ccc(S(=O)(=O)N4CCCCC4)cc3)CC2=O)cc1 (stereo unspecified),-2,11,3,2,79*,63*,-1,-21
NNC(=S)Nc1ccc(S(=O)(=O)N2CCCCC2)cc1,-10,1,8,2,44*,38,1,6
CCOC(=O)C1CCN(C(=O)c2cc3c(s2)-c2ccccc2OC3)CC1,2,-4,-58,13,79*,74*,1,0
O=C(N/N=C/c1ccc(O)c([N+](=O)[O-])c1)C(O)(c1ccccc1)c1ccccc1,14,-6,28,17,3,/,/,/
COc1ccc(C(C(=O)NC2CCCCC2)N(C(=O)c2snc(C(N)=O)c2N)c2ccc(OC)cc2OC)cc1 (stereo unspecified),7,-3,11,-1,70*,73*,-1,9
O=C(Cc1cccc2ccccc12)NCC(=O)Nc1ccccc1F,-4,5,0,-14,-2,/,/,/
C[C@H](CO)N1C[C@H](C)[C@@H](CN(C)C(=O)Nc2ccccc2F)OCc2cnnn2CCCC1=O,0,/,/,/,-10,/,/,/
OC[C@@H]1CN(Cc2ccncc2)C[C@H](n2cnc3c(NC4CC4)ncnc32)O1,-2,/,/,/,10,/,/,/
Cc1ccc2oc(C(=O)N3CCC(O)(c4ccccc4)CC3)c(C)c2c1,4,1,-16,11,84*,78*,1,3
COC(=O)[C@@]1(Cc2ccc(OC)cc2)[C@H]2c3cc(C(=O)N4CCCC4)n(CCc4c[nH]c5ccccc45)c3C[C@H]2CN1C(=O)c1ccccc1,3,/,/,/,38,/,/,/
O=C(C[C@@H]1CC[C@@H]2[C@H](COC[C@H](O)CN2C(=O)Nc2ccc(F)cc2)O1)NCCc1ccncc1,/,/,/,/,-6,/,/,/
C=CCN1C(=O)NC(c2ccccc2)(C(F)(F)F)S/C1=C(\C#N)c1nnc(N2CCOCC2)n1-c1ccccc1 (stereo unspecified),5,-4,9,18,53*,53*,1,-12
CCOc1cc(N2CCOCC2)c(OCC)cc1NC(=O)COC(=O)c1cccc2ccccc12,7,2,4,-3,55*,42,0,-22
O=[N+]([O-])c1cccc(COc2cccc(CN3CCCCC3)c2)c1,4,/,/,10,-5,/,/,/
FC(F)(F)c1cc(C(F)(F)F)c2ccc(N3CCN(c4ccc(Cl)cc4)CC3)nc2n1,4,-1,-4,25,25,/,/,/
CCCNC(=O)C[C@H]1CC[C@@H]2[C@H](COC[C@@H](O)CN2C(=O)c2ccccn2)O1,/,/,/,/,-2,/,/,/
Clc1nssc1=Nc1ccc(Br)cc1,1,/,/,15,25,/,/,/
Cc1ccc(CNC(=O)C2CCC(=O)N(CCc3ccc(Cl)cc3)C2)s1 (stereo unspecified),0,-6,-10,6,39,/,/,/
O=C(/C=C/c1cccc(F)c1)c1ccc(N2CCOCC2)cc1,10,-5,0,27,58*,38,0,3
CC1CC(C)CN(S(=O)(=O)c2ccc(C(=O)N3CCN(c4ccccc4)CC3)cc2)C1 (stereo unspecified),3,2,13,-15,57*,28,0,-10
COc1ccc(OCc2nnc(SCC(=O)N3c4ccccc4Sc4ccc(Cl)cc43)o2)cc1,-1,0,4,4,66*,54*,1,-1
COc1ccc(-c2ccc(N3C(c4cc(OC)cc(OC)c4)=Cc4ccc(OC)cc4C3CC(C)=O)cc2)cc1 (stereo unspecified),-4,/,/,/,-1,/,/,/
SMILES,CXCR6 inh,APJ agonist,APJ antagonist,CCR6 antag,EBI2 block,EBI2 conf,EBI2 ag,bGal counter
O=C(/C=C/c1ccc(F)cc1)NCCC1=CCCCC1,-4,-3,12,-6,55*,45,2,2
Cc1ccc(OCCNC(=O)c2cc(C(=O)NCCOc3ccc(C)cc3)cc([N+](=O)[O-])c2)cc1,4,2,-21,2,47*,30,-1,-20
COc1ccc(CCNC(=O)CSc2cn(Cc3cccc(C)c3)c3ccccc23)cc1OC,22,-7,7,30,55*,29,-1,-9
Cc1ccccc1CN1[C@@H]2c3ccccc3C[C@@H]2OCCS1(=O)=O,3,-5,10,19,1,/,/,/
Cc1ccc(C(=O)NCCN2CCN(C(=O)c3ccc(C)c(C)c3)CC2)cc1C,3,-4,5,2,13,/,/,/
O=C(CCC1CCCC1)N1CCN(C(=O)COc2ccccc2)CC1,8,-1,-23,-19,28,/,/,/
CC(C)C[C@H]1CNC(=S)N1C[C@H]1CCCN1C[C@H](CC(C)C)N1C[C@H](Cc2ccc(O)cc2)N(CC2CCCCCC2)C1=S,8,/,/,/,60*,25,-1,-14
CCOc1cc(C)nc(N2CCC(C(=O)NCC3CCCO3)CC2)n1 (stereo unspecified),6,/,/,5,-4,/,/,/
O=C(NCCO)c1nc(C(=O)c2ccccc2)c2ccccc2n1,-4,-3,3,-1,-6,/,/,/
CCOc1ccc(-c2cc(NC(=O)Cn3ncc4c3-c3ccccc3OC4)on2)cc1OCC,2,8,9,-2,11,/,/,/
COc1ccccc1NC(=O)C1CC(O)CN1C(=O)Oc1ccccc1 (stereo unspecified),-7,-3,16,6,-9,/,/,/
CCCCCCCCCCC[N+](C)(C)CC/C=C1/c2ccccc2Sc2ccc(Cl)cc21,4,1,3,11,-3,/,/,/
O=C(CCCOc1ccccc1)N1CCN(S(=O)(=O)c2cccc(F)c2)CC1,-2,-7,15,13,37,/,/,/

# Screening results: PubChem BioAssay, Sanford-Burnham Center for Chemical Genomics
